Screening data from PubChem BioAssay.
An excerpt weighted towards active compounds, which were near 1.2% of everything screened.
KLK5 inh = inhibitors of human kallikrein 5; recombinant hK5, fluorogenic AMC substrate cleavage; actives 0.59% (n = 210,000); Q9Y337; AID 873; inhibition, % at 5 µM;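 active = inhibition of 40% or more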
Target sequence (Q9Y337 67-293 limits assumed): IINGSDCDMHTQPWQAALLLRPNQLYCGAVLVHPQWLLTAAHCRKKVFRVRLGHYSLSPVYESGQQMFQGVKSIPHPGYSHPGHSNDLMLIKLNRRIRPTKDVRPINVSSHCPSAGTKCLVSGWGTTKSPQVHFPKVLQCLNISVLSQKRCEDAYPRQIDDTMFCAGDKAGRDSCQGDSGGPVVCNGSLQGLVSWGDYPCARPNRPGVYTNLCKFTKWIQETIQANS
FXIIa inh 1536 = blocks human coagulation factor XIIa protease activity. purified FXIIa, Boc-QGR-AMC fluorogenic substrate, 2 h. P00748. inhibition, % at 5 µM. AID 800. actives 0.3% (n = 220,000); in the data active = inhibition above about 40%
thrombin 1536 = thrombin (human) inhibition | P00734 | alpha-thrombin, Boc-VPR-AMC fluorogenic substrate cleavage | inhibition, % at 5 µM | actives 0.26% (n = 220,000) | AID 1046;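 active = inhibition at or above 40%; inactive = inhibition below 40%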
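System: Human alpha-thrombin protein | Medium: pH 7.5 Tris (50 mM) with NaCl 150 mM, Tween 20 0.05% | Times: Enzyme reaction carried out at room temperature | Detection: AMC fluorescence, 355/460 nm | Evaluation: Percent inhibition scaled between no-compound controls and no-enzyme blanks | Benchmarks: Enzyme without compound as high, wells lacking enzyme as low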
S1P3 antagonist = S1P3 (human) receptor antagonism; Q99500; CHO S1P3 NFAT-BLA reporter, FRET fluorescence, antagonist mode; inhibition, % at 4.98 µM; actives 0.27% (n = 170,000); AID 485;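 active = inhibition above the plate cutoff, the mean inhibition of test wells on that plate plus 3 SD, cut at about 28% in these data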;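 note: cells challenged with S1P at its EC80 of 0.8 µM; blue over green emission ratio from cleaved BLA substrate after 4 h stimulation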
Target sequence (Q99500 whole entry, looked up): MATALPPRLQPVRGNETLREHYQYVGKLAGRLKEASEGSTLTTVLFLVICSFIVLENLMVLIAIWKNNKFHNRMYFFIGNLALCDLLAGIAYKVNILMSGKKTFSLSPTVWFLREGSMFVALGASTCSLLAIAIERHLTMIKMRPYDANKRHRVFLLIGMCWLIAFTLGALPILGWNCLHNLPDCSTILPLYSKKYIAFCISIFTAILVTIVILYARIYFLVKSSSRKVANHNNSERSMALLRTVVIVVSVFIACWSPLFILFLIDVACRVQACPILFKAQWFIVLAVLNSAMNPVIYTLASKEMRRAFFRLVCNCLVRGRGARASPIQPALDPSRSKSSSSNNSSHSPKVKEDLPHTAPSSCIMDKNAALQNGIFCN
DTT redox prof = compounds producing H2O2 with reducing agent – biochemical, NIH compound library profiling, artefact control for MLSCN library redox annotation, primary screen | DTT-dependent redox cycling H2O2, phenol red/HRP absorbance; 100% = 100 µM peroxide control, 0% = buffer | actives 0.03% (n = 200,000) | activation, % at 10 µM;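 active = activation of at least 50% relative to the plate's high and low controls in the primary single-dose screen; inactive = activation below 50%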;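 note: compound incubated with DTT at 0.8 mM final as the reducing agent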
FXIa inh = blocks human coagulation factor XIa protease activity. actives 0.14% (n = 220,000). P03951. purified FXIa, Boc-Glu-Ala-Arg-AMC fluorogenic substrate. inhibition, % at 5 µM. AID 798;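 active = inhibition of at least 40%; inactive = inhibition below 40%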;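 note: fluorescence of freed AMC excited at 355 nm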
Large screens that a line does not name were inactive.

C=CCN1C(=O)/C(=C\c2ccc(Oc3nc(N4CCOCC4)nc(N4CCOCC4)n3)c(OC)c2)SC1=S	none
Cc1cc(N2CCN(c3ccccc3)CC2)nc(-c2ccccc2)n1	KLK5 inh 65, thrombin 1536 83
CC(C)c1ccc(NC(=O)C2CCCN(S(=O)(=O)c3cnc[nH]3)C2)cc1 (stereo not drawn)	KLK5 inh 62.1
Cc1cc(C)cc(OCC(=O)Nc2ccc(N3CCCC3)cc2)c1	FXIIa inh 1536 45
COc1ccc(/C=N/NC(=O)CCn2cnc3ccccc32)cc1	KLK5 inh 40.6, FXIIa inh 1536 40.3, FXIa inh 40.5 (no result: DTT redox prof)
Clc1ccccc1/C=N/NC1=Nc2cccc3cccc1c23	none
C=CCn1cc(C(=O)NCc2ccc3c(c2)OCO3)c(=O)c2cc(S(=O)(=O)N(CC)CC)ccc21	thrombin 1536 42
CC(=O)N1CCC(N2CCN(c3ccccc3F)CC2)CC1	FXIIa inh 1536 60
COC(C(=O)NC(C(C)C)C(C)C)c1ccccc1 (stereo not drawn)	none
Cc1c(Cl)cccc1NC(=S)N1CCC(N(C)CC2CCCO2)CC1 (stereo not drawn)	none
O=C(CN(C(=O)CSc1nnc(COc2ccccc2)o1)c1ccc(F)cc1)NC1CCCCC1	KLK5 inh 129.5
COc1cc(CCC(=O)Nc2cccc(C(F)(F)F)c2)cc(OC)c1OC	thrombin 1536 41
COC(=O)c1ccc(NC(=O)COc2ccc(S(=O)(=O)NC(C)C)cc2)cc1	KLK5 inh 52
CCc1nc(Nc2ccccc2)c2oc3ccccc3c2n1	none (no result: S1P3 antagonist)
CCCc1cc(-n2ccnc2)n2c(nc3ccccc32)c1C#N	none
Cc1ccc(C(C)C)c(OCC(=O)NN=C(CCl)CCl)c1	none (no result: DTT redox prof)
CCOC(=O)c1c(Nc2ccccc2OCCOC)n[nH]c1C	none (no result: DTT redox prof)
Cc1cccc(NC(=O)c2ccccc2OCC(=O)N2CCCC2)c1C	none
Nc1nc2c(nc(SCc3ccccc3Br)n2C2OC(CO)C(O)C2O)c(=O)[nH]1 (stereo not drawn)	none
CC(C)OC(=O)c1cccc(NC(=O)CSc2nnc(N)s2)c1	FXIIa inh 1536 103
CCCCOc1ccc(-c2nnn(C(C)(C)C(=O)OC)n2)cc1	KLK5 inh 140
Cc1ccc(NC(=O)C2CCCN(S(=O)(=O)c3cnc[nH]3)C2)cc1F (stereo not drawn)	KLK5 inh 71.2
CC(/C=N/NC(=O)c1cc(C(C)C)[nH]n1)=C\c1ccccc1	thrombin 1536 46
COc1ccc(/C=N/NC(=O)c2sc3nc(C)cc(C)c3c2N)cc1	KLK5 inh 48, FXIIa inh 1536 87, thrombin 1536 42 (no result: DTT redox prof)
OCCC1CN(Cc2ccc(Oc3ncccn3)cc2)CCN1C1CCCCC1 (stereo not drawn)	none (no result: DTT redox prof)
Cc1cc(N(C)C)c(C#N)c(NCc2ccccc2)n1	KLK5 inh 64
O=C(Oc1cc2oc(=O)c3c(c2cc1Cl)CCCC3)c1ccco1	none
Cc1nc(SCc2ccc(Cl)cc2)ncc1C(=O)O	none
CO/N=C/c1ccc(Sc2ccccc2)c([N+](=O)[O-])c1	none (no result: S1P3 antagonist)
O=C1NC(=Nc2cccc(O)c2)S/C1=C\c1cccnc1	KLK5 inh 66 (no result: DTT redox prof)
CO/N=C(\C(=O)O)c1csc(NN=C(C)C)n1	none
Cc1ccc(NC(=O)/C(CN(C)C)=N\O)cc1	FXIIa inh 1536 42
Cc1cccc(NC(=O)C2(c3cccs3)CCOCC2)n1	none
Cc1cc(C)c2c(N)c(C(=O)N/N=C/c3cccs3)sc2n1	none (no result: DTT redox prof)
O=C(CSC1=N/C(=C/c2ccco2)C(=O)N1c1ccc(OC(F)F)cc1)NC1CCS(=O)(=O)C1 (stereo not drawn)	none
CC/S(=N\S(=O)(=O)c1ccc(C)cc1)c1ccccc1 (stereo not drawn)	none (no result: DTT redox prof)
Cc1ccc(OCc2nnc(SCC(=O)O)n2N)cc1	FXIIa inh 1536 44.6 (no result: S1P3 antagonist)
COc1ccccc1OCC(O)CNCc1ccc2c(c1)OCO2 (stereo not drawn)	none (no result: DTT redox prof)
CCOC(=O)/C(=C/C=C1\Sc2cc(C)c(C)cc2N1CC)C(C)=O	none
CCOC(=O)C1(CC2CCCCO2)CCN(C(=O)NCc2ccccc2)CC1 (stereo not drawn)	none (no result: KLK5 inh)
COc1ccc(N2CCN(C(=O)C3(C)CC3(Cl)Cl)CC2)cc1 (stereo not drawn)	none
O=C(O)c1ccc(NC2=C(Cl)C(=O)c3ccccc3C2=O)cc1	KLK5 inh 80.9, FXIIa inh 1536 43.3 (no result: DTT redox prof)
Cc1ccc(N=Nc2c(N)n(-c3ccccc3)[nH]c2=O)cc1	KLK5 inh 40 (no result: S1P3 antagonist)
N#CC1=C(N)NC(SCc2ccccc2)=C(C#N)C12CCCC2	KLK5 inh 45.2
CCOC(=O)c1cnc2ccc(OCC)cc2c1N(C)Cc1ccccc1	none
Cc1ccc(C(=O)c2coc3c2C(=O)C(=O)c2ccccc2-3)cc1	none (no result: S1P3 antagonist)
Cc1cccc(N2CCN(C(=O)c3cc4c(=O)n(C)c5ccccc5c4n3C)CC2C)c1 (stereo not drawn)	KLK5 inh 41.2 (no result: FXIIa inh 1536)
COC(=O)c1ccccc1NC(=S)N(Cc1ccc2c(c1)OCO2)Cc1cc2ccc(OC)cc2[nH]c1=O	none
CCc1cc(-c2[nH]ncc2-c2nc3ccccc3n2C)c(O)cc1O	FXIa inh 74.7 (no result: DTT redox prof)
COc1ccc(NC(=O)c2ccco2)cc1NC(=O)c1ccco1	none
C/C(=N\NC(=S)NC1CCCCC1)c1cccc(Br)c1	thrombin 1536 51
COc1cccc(C(=O)Nc2sc3c(c2C#N)CCN(C(C)=O)C3)c1	KLK5 inh 42
COc1ccc2c(c1)c(CCN1C(=O)c3ccccc3C1=O)cn2C(=O)c1ccco1	S1P3 antagonist 55
COc1cc(OC)cc(-n2nnnc2SCC(=O)Nc2ccc(C(C)=O)cc2)c1	thrombin 1536 89 (no result: S1P3 antagonist)
COc1ccc(NCC(=O)Nc2cc(S(=O)(=O)N3CCOCC3)ccc2N2CCOCC2)c(OC)c1	FXIa inh 42 (no result: DTT redox prof)
CCOC(=O)N1CCN(C(=O)c2ccc3c(=O)n(Cc4ccccc4)c(=S)[nH]c3c2)CC1	none
COc1ccc(/C=N/NC(=O)C2COc3ccccc3O2)cc1OC (stereo not drawn)	none
CCOc1ccc(OCC)c(NC(=O)CCS(=O)(=O)c2ccc(Br)s2)c1	thrombin 1536 43.3 (no result: S1P3 antagonist)
O=C1c2cccc3c(N4CCCCC4)ccc(c23)C(=O)N1CCO	none (no result: S1P3 antagonist)
COc1ccc(NC(=O)Cc2ccccc2F)cn1	thrombin 1536 50
COc1ccc(-c2cn(-c3ccc(C)cc3C)c(=O)[nH]2)cc1OC	KLK5 inh 48.5
CCC(=O)Nc1cc2c(cc1C(=O)c1ccccc1)OCCO2	none
C=C(CCC(=O)c1ccccc1)C(=O)c1ccccc1	thrombin 1536 41
CN1CCN(C(=O)c2cc3c(C(F)(F)F)nn(C)c3s2)CC1	KLK5 inh 48 (no result: S1P3 antagonist)
CCN(CC)S(=O)(=O)c1ccc(OC)c(NS(=O)(=O)c2ccc(F)cc2)c1	KLK5 inh 42.4 (no result: S1P3 antagonist)
O=C(COC(=O)c1ccc([N+](=O)[O-])s1)Nc1ccccc1	none
